Source: PubChem BioAssay (several laboratories)
Yeast growth inh – yeast BB579 growth reduction in restrictive medium; S. cerevisiae BB579 growth, OD615, 48 h; inhibition, % at 10 µM; 140,000 compounds, 0.51% hits;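 active = inhibition above a set limit, 3 SD over the mean compound inhibition, cut at about 44% in these data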
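Test system: DeaD yeast strain BB579 / Buffer or medium: restrictive glucose-based CSMM-D medium / Doses: single 10 µM dose / Schedule: 4 h cell preincubation, 48 h compound exposure, 30 °C humidified / Technique: culture absorbance at 615 nm / Controls: amphotericin B positive control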
Measles CPE – protection of cells from measles virus | protection (pct of control), % at 4 µM | 140,000 compounds, 1.5% hits | AID 841 | Measles virus-infected cells, CPE protection, absorbance; in the data active = protection mostly above about 24%, no sharp cut-off; inactive = mostly below about 26%
RAM inhibit – inhibitors of the yeast RAM network; S. cerevisiae dse1pr::URA3 reporter, 5-FOA growth OD615, 2 d; analog-sensitive cbk1-as2 kinase mutant strain; inhibition, % at 50 µM; 190,000 compounds, 1.8% hits;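 active = inhibition above a set limit, 3 SD over mean compound inhibition, cut at about 8.4% in these data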;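 also: 0% = DMSO-only wells with no growth and 100% = 10 µM 1-NA-PP1 full growth; inhibition rescues growth on 5-FOA so higher OD means more RAM inhibition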
Yeast life ext – extends the lifespan of yeast | S. cerevisiae growth with nicotinamide, OD615; deaD strain in restrictive glucose medium | inhibition of the nicotinamide effect, % at 10 µM | 130,000 compounds, 0.68% hits;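 active = inhibition above a set limit, placed 3 SD over the median of all compounds, cut at about 26% in these data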;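 also: 0% = nicotinamide-treated wells and 100% = cells grown without nicotinamide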
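System: Modified budding yeast, DeaD strain | Buffer or medium: Restrictive glucose medium | Also added: 1.5 mM nicotinamide | Doses: 10 µM single point, 0.25% DMSO | Schedule: 48 h compound exposure at 30 °C, humidified | Detection: Absorbance at 615 nm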
An asterisk follows results filed as active; · = no result given. Sampled rows, rich in hits. Any-hit rate of the full collection: about 3.8%.

SMILES | Yeast growth inh | Measles CPE | RAM inhibit | Yeast life ext
O=c1cc(N2CCCCC2)c(-c2ccccc2)nn1Cc1ccccc1Cl | -5 | 21 | 4 | -6
CCCSc1nnc(NC(=O)Nc2ccc(F)cc2)s1 | -38 | 43* | 1 | 5
COc1ccc(OC)c(NC(=S)N2CCN(C/C=C/c3ccccc3)CC2)c1 | -37 | 6 | -1 | 43*
Cc1cc(=O)[nH]c(SCC(=O)NCCC2=CCCCC2)n1 | · | · | 2 | ·
CCOC(=O)c1[nH]c2ccc(OC)cc2c1NC(=S)N1CCN(c2ccccc2OC)CC1 | -5 | 10 | -1 | -7
CC1=C(C(=O)OCCOc2ccccc2)C(c2ccsc2)NC(=O)N1C (stereo not drawn) | · | · | 0 | ·
COc1cccc(CN2CCN(c3nc4nonc4nc3N3CCCCC3)CC2=O)c1 | · | · | 1 | ·
Nc1ccc2c(c1)OC1(CCCCC1)O2 | · | · | -1 | ·
Cc1nn(-c2ccccc2)c2sc(-c3n[nH]c(=S)o3)cc12 | 72* | 0 | 0 | -23
CC(C)CNC(=O)COc1ncnc2sccc12 | · | · | 1 | ·
Cc1ccc(C)c(Nc2nc3c(S(=O)(=O)c4ccccc4)nnn3c3ccccc23)c1 | -38 | 6 | 8.4* | 2
CCN(CC)c1ccc(C(=S)NCc2ccccc2)cc1 | · | · | 2 | ·
Cc1nn(Cc2ccccc2)c(C)c1NC(=O)CSc1nc(-c2ccccc2)nc2c1cnn2-c1ccccc1 | -55 | 6 | 2 | -23
CCc1ccc2c(c1)CCCN2C(=O)c1ccccc1C(=O)O | -42 | 25 | 0 | 34*
CC(=O)N(C(C)=O)N1C(=O)c2cccc3c(N4CCOCC4)ccc(c23)C1=O | · | · | 3 | ·
CC(C)(C)c1ccc(OCc2nnc(SCC(N)=O)n2N)cc1 | · | · | 1 | ·
O=C(COC(=O)c1cccc(Cl)c1)Nc1cc(Cl)ccc1Oc1ccccc1 | -50 | 3 | 10* | 13
OC(CNCCc1ccc(C(F)(F)F)cc1)COc1ccc2ccccc2c1 (stereo not drawn) | 63* | 0 | 0 | -10
Cc1ccc(F)cc1NCC(=O)Nc1ccc(Cl)cc1F | -21 | 28 | 1 | -7
Cc1ccccc1CN(c1ccc(C(=O)Nc2ccccc2C(=O)NCc2ccco2)cc1)S(C)(=O)=O | -50 | 16 | 7 | 0
Cc1ccc(N2C(=O)CC(NNc3nc4ccccc4s3)C2=O)cc1 (stereo not drawn) | -29 | 48* | 7 | 9
O=C1c2cccnc2-c2ncccc21 | 8 | 46* | 0 | -21
COc1ccc(-c2noc(-c3ccccc3-c3ccccc3)n2)cc1OC | -19 | 6 | 11* | -23
CC(C)NC(=O)C(Sc1ccccc1)c1ccccc1 (stereo not drawn) | -74 | 30* | 0 | 1
C/C(=C\c1ccco1)CN1CCN(Cc2ccc(C)o2)C(CCO)C1 (stereo not drawn) | · | · | 0 | ·
SMILES | Yeast growth inh | Measles CPE | RAM inhibit | Yeast life ext
CCN(CCCn1c(=S)[nH]c2ccc(N3CCOCC3)cc2c1=O)c1ccccc1 | · | · | 2 | ·
CC(C)CC(=O)Nc1cccc(-c2csc(-c3ccccc3)n2)c1 | -56 | 0 | 10* | -14
Cc1ccccc1N(CC(N)=O)S(C)(=O)=O | -16 | 5 | 1 | -10
CC(C)OP(=O)(OC(C)C)C(O)c1ccc2c(c1)OCO2 (stereo not drawn) | -42 | 10 | 1 | 2
O=C1CC(c2ccccc2)CC(=O)C1Sc1ccc(Cl)cc1 (stereo not drawn) | -3 | 23 | 2 | 40*
Cc1cccc(/C=C/C(=O)c2cc(Br)ccc(=O)c2O)c1 | 95* | 7 | 2 | -14
c1ccc(-c2nnc3n2N=C(c2ccc4c(c2)OCO4)CS3)nc1 | -55 | 17 | 9.2* | -3
O=C(CSc1nnc(-c2ccccc2Br)o1)Nc1cccc2ccccc12 | -33 | 6 | 5 | -3
CCC(Sc1nc2c(cnn2-c2ccccc2)c(=O)[nH]1)C(=O)OC (stereo not drawn) | -30 | 9 | 2 | -9
O=C(CN(Cc1ccccc1)S(=O)(=O)c1ccccc1)N1CCOCC1 | 11 | 38* | 1 | -6
COC(=O)c1ccc(Oc2nc(NC(C)(C)C)nc(N3CCOCC3)n2)cc1 | · | · | 1 | ·
O=C1C(C=NCc2ccncc2)=C(O)c2ccccc21 | -73 | 19 | 1 | 10
COc1ccc(/C=C/C(=O)NCCn2c(C)cc3ccccc32)cc1OC | -1 | 2 | 6 | -5
COC(=O)Nc1ccc(S(=O)(=O)NCCO)cc1 | -11 | 19 | 1 | -8
COc1ccc2c(c1)O[C@H](c1ccc3c(c1)OCO3)[C@@H](O)C2=O | 3 | 27* | -1 | -1
Cc1ccccc1CNc1nnnn1C | · | · | 0 | ·
CCN(CC)C1CCN(C(=O)c2cc(COc3ccc(F)cc3Cl)on2)C1 (stereo not drawn) | · | · | 1 | ·
O=C(CCc1nnc(CCCCc2ccccc2)o1)NCc1cccc(F)c1 | · | · | 0 | ·
O=C(N/N=C/c1ccccc1OCC(=O)N1CCCC1)C(=O)Nc1ccccc1F | -44 | 4 | 1 | -2
CC(=O)NCCOc1ccc2oc3ccccc3c2c1 | 3 | 47* | 3 | -28
Nc1c(C2=NCCO2)nnn1Cc1ccccc1 | 2 | 41* | 0 | -3
COc1cccc(/C=C2\N=C(SC)SC2=O)c1OC | -40 | 20 | 9.6* | -2
CCCCOc1ccc(NC(=S)Nc2cc(C)nc(SCCCC)n2)cc1 | -29 | 26 | 9.6* | 20
Clc1ccc(C2=Nn3c(nnc3-c3cc(-c4ccccc4)n[nH]3)SC2)cc1 | -72 | 5 | 9.1* | -17
O=C(CS(=O)(=O)c1cn(Cc2cccc(F)c2)c2ccccc12)N1CCOCC1 | -12 | 7 | 9.3* | -5
SMILES | Yeast growth inh | Measles CPE | RAM inhibit | Yeast life ext
CCOCCCNC(=O)C(c1ccc(OC)cc1)N(Cc1cccs1)C(=O)c1ccccn1 (stereo not drawn) | · | · | 1 | ·
Cc1ccccc1NC(=O)CSc1nnc(-c2ccccc2)n1-c1ccccc1 | -51 | 6 | 2 | -4
CC(C)(CO)NS(=O)(=O)c1ccc2c(c1)oc(=O)c1cc(S(=O)(=O)NC(C)(C)CO)ccc12 | -41 | 61* | 2 | -13
COC(=O)c1ccccc1NC(=O)N1CCN(Cc2ccco2)CC1 | · | · | 1 | ·
Cc1ccc(-c2ccc(/C=C3\C(=O)ON=C3c3ccccc3)o2)c([N+](=O)[O-])c1 | -21 | 6 | 7 | 71*
CC(NC(=O)c1ccc(Br)o1)c1ccccc1 (stereo not drawn) | · | · | 0 | ·
Cc1cc(C)cc(-n2cc[nH]c2=S)c1 | 1 | 7 | -1 | 4
Cc1nn(Cc2ccccc2)c(Cl)c1/C=C/C(=O)OC(C(=O)NC(N)=O)C(C)C (stereo not drawn) | · | · | 3 | ·
